Measured values: ChEMBL document CHEMBL1687766, “In vitro activity of the new multivalent glycopeptide-cephalosporin antibiotic TD-1792 against vancomycin-nonsusceptible Staphylococcus isolates” (Antimicrob Agents Chemother, 2010)

Key:
[1] = test system: Staphylococcus aureus; experiment: Antimicrobial activity against methicillin-resistant Staphylococcus aureus infected in patient with complicated skin and skin structure infections assessed as cure rate; type: functional
[2] = test system: Staphylococcus aureus; experiment: Antimicrobial activity against vancomycin-resistant Staphylococcus aureus isolate PA assessed as bacterial count at 16 times MIC after 24 hrs by colony counting method in presence of 50% human serum; type: functional
How it was run: (§1)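 Time-kill in triplicate, starting inoculum 5 × 10^6 CFU/ml from a mid-exponential culture. Medium was 50% heat-treated, filtered human serum plus 50% broth, final 25 SMHB for TD-1792 and 50 SMHB for daptomycin. Drug at multiples of MIC. Samples to 24 h were plated on BHI agar for 24 h at 35°C. Value is the log10 CFU/ml change from baseline at 24 h.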

[3] = test system: Staphylococcus aureus; experiment: Antimicrobial activity against vancomycin-intermediate Staphylococcus aureus isolate MU50 assessed as bacterial count at 4 times MIC after 24 hrs by colony counting method in presence of 50% human serum; type: functional
How it was run: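 Triplicate 24-h time-kill in 50% human serum (heated 56°C 1 h, filtered) mixed with supplemented Mueller-Hinton broth, giving final 25 μg/ml Ca broth strength for TD-1792 and 50 for daptomycin. […] Samples from 0 to 24 h were counted on BHI agar (35°C, 24 h). Value is log10 CFU/ml change from baseline.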

[4] = test system: Staphylococcus aureus; experiment: Antimicrobial activity against vancomycin-intermediate Staphylococcus aureus isolate NJ992 after 24 hrs by microdilution method in presence of 50% human serum; type: functional; conditions: isolate NJ992, 24 h
How it was run: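 Broth microdilution per CLSI, inoculum 5 × 10^5 CFU/ml, 24 h at 35°C, in duplicate. Medium was 50% (vol/vol) human serum plus 50% broth, final 25 SMHB for TD-1792 and 50 SMHB for daptomycin. Serum was heated 56°C for 1 h and filtered through 0.8, 0.5 and 0.22 μm. MBC by plating clear wells on BHI agar.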

[5] = test system: Staphylococcus aureus; experiment: Antimicrobial activity against vancomycin-resistant Staphylococcus aureus isolate PA assessed as bacterial count at 16 times MIC after 24 hrs by colony counting method; type: functional
How it was run: (§2)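 Time-kill in triplicate. Mid-exponential culture (OD600 ~0.3) diluted in supplemented Mueller-Hinton broth to 5 × 10^6 CFU/ml. Daptomycin was run at physiologic calcium, 1.1 to 1.3 mM. […] Samples at 0, 1, 4, 8 and 24 h were diluted in cold saline or vacuum filtered, then spiral-plated on BHI agar for 24 h at 35°C. Value is the log10 CFU/ml change from baseline at 24 h.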

[6] = test system: Staphylococcus aureus; experiment: Antimicrobial activity against vancomycin-resistant Staphylococcus aureus isolate PA assessed as bacterial count at 4 times MIC after 24 hrs by colony counting method in presence of 50% human serum; type: functional; how it was run: as §1
[7] = test system: Staphylococcus aureus; experiment: Antimicrobial activity against vancomycin-resistant Staphylococcus aureus isolate MI assessed as bacterial count at 32 times MIC after 24 hrs by colony counting method; type: functional; how it was run: as §2
[8] = test system: Staphylococcus aureus; experiment: Antimicrobial activity against vancomycin-resistant Staphylococcus aureus isolate PA assessed as bacterial count at 8 times MIC after 24 hrs by colony counting method; type: functional; how it was run: as §2
[9] = Plasma protein binding in human in presence of human serum; type: ADME, cell-free; conditions: read-out: PPB (converted)

Work on CN[C@H](CC(C)C)C(=O)N[C@H]1C(=O)N[C@@H](CC(N)=O)C(=O)N[C@H]2C(=O)N[C@H]3C(=O)N[C@H](C(=O)N[C@H](C(=O)NCCCO/N=C(\C(=O)N[C@@H]4C(=O)N5C(C(=O)[O-])=C(C[n+]6ccccc6)CS[C@H]45)c4nc(N)sc4Cl)c4cc(O)cc(O)c4-c4cc3ccc4O)[C@H](O)c3ccc(c(Cl)c3)Oc3cc2cc(c3O[C@@H]2O[C@H](CO)[C@@H](O)[C@H](O)[C@H]2O[C@H]2C[C@](C)(N)[C@H](O)[C@H](C)O2)Oc2ccc(cc2Cl)[C@H]1O yielded an Activity [1] of 94.7%, a log10CFU/ml [2] of 5.15 and a log10CFU/ml [3] of 3.05. The MBC [4] was 0.25 µg/mL, the MIC [4] was 0.25 µg/mL and the log10CFU/ml [5] was 4.17. For the same molecule, the log10CFU/ml [6] was 4.04 and the log10CFU/ml [7] was 5.13.

Molecule CCCCCCCCCC(=O)N[C@@H](Cc1c[nH]c2ccccc12)C(=O)N[C@H](CC(N)=O)C(=O)N[C@@H](CC(=O)O)C(=O)N[C@@H]1C(=O)NCC(=O)N[C@@H](CCCN)C(=O)N[C@@H](CC(=O)O)C(=O)N[C@H](C)C(=O)N[C@@H](CC(=O)O)C(=O)NCC(=O)N[C@H](CO)C(=O)N[C@@H]([C@H](C)CC(=O)O)C(=O)N[C@@H](CC(=O)c2ccccc2N)C(=O)O[C@@H]1C has a log10CFU/ml [8] of 4.95, a log10CFU/ml [3] of 4.01 and an MBC [4] of 2 µg/mL. For the same molecule, the MIC [4] was 2 µg/mL, the log10CFU/ml [5] was 5.14 and the fraction unbound [9] was 0.08.
